Two molecules from ChEMBL document CHEMBL4196009, “Novel vitexin-inspired scaffold against leukemia” (Eur J Med Chem, 2018) can be followed below.

Assay [1] is filed under the species Homo sapiens. Put plainly: Inhibition of RNA polymerase 2 C-terminal domain phosphorylation at Ser2 residue in human KOPN8 cells at 100 uM pre-treated with NAC for 1 hr and measured after 3 hrs by Western blot analysis relative to control. In kind it is cell-based. In outline:
(§1)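 KOPN-8 cells were exposed to compound for 3 h and 24 h, with or without N-acetylcysteine added to a parallel set as antioxidant. Lysates were analysed by Western blot for cleaved PARP, Mcl-1, Ser-2-phosphorylated RNAPII CTD, cMyc, total Rb and pRb. Signals were compared against controls for dose-dependent change.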
In general terms: In western blotting, separated proteins are transferred to a membrane and probed.

The species entered for assay [2] is Homo sapiens. Put plainly: Inhibition of RNA polymerase 2 C-terminal domain phosphorylation at Ser2 residue in human KOPN8 cells at 30 uM after 3 hrs by Western blot analysis relative to control. In kind it is cell-based. In a few lines:
as §1

The species entered for assay [3] is Homo sapiens. Put plainly: Inhibition of RNA polymerase 2 C-terminal domain phosphorylation at Ser2 residue in human KOPN8 cells at 100 uM after 3 hrs by Western blot analysis relative to control. In kind it is cell-based. In a few lines:
as §1

Assay [4] deals with KOPN-8. Put plainly: Effect on c-Myc expression in human KOPN8 cells at 30 uM pre-treated with NAC for 1 hr and measured after 3 hrs by Western blot analysis relative to control. In kind it is functional.
The test system of assay [5] is KOPN-8. Put plainly: Effect on c-Myc expression in human KOPN8 cells at 10 uM pre-treated with NAC for 1 hr and measured after 24 hrs by Western blot analysis relative to control. In kind it is functional.
In assay [6] the test system is KOPN-8. Put plainly: Effect on c-Myc expression in human KOPN8 cells at 100 uM pre-treated with NAC for 1 hr and measured after 3 hrs by Western blot analysis relative to control. In kind it is functional.
The test system of assay [7] is KOPN-8. Put plainly: Induction of apoptosis in human KOPN8 cells assessed as effect on Mcl-1 level at 100 uM after 3 hrs by Western blot analysis relative to control. In kind it is functional. In outline: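 KOPN-8 cells were treated at 10–100 µM final, with or without N-acetylcysteine co-addition, for 3 h and 24 h. Lysates were analysed by Western blot for PARP cleavage, Mcl-1, phospho-Ser2 RNAPII CTD, c-Myc, total Rb and pRb. Levels are relative to the vehicle control.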

Assay [8] deals with KOPN-8. Put plainly: Induction of apoptosis in human KOPN8 cells assessed as effect on Mcl-1 level at 30 uM pre-treated with NAC for 1 hr and measured after 3 hrs by Western blot analysis relative to control. In kind it is functional. In outline: as §1
The subject of assay [9] is KOPN-8. Put plainly: Induction of apoptosis in human KOPN8 cells assessed as necrotic cells at 10 uM after 24 hrs by Annexin V-FITC/propidium iodide staining-based flow cytometry (reference value: 0.2%). In kind it is functional. In a few lines: (§2)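 KOPN-8 cells were treated for 24 h, with a DMSO vehicle control and a staurosporine positive control. Cells were stained with FITC-Annexin V and propidium iodide and analysed by flow cytometry. Quadrant gating separated viable, early apoptotic, late apoptotic (Q2) and necrotic populations.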
(In general: A flow cytometer gives signals particle by particle.)

Assay [10] addresses T1, Retinoblastoma-associated protein (Homo sapiens) (UniProt P06400).
T1 sequence (whole entry): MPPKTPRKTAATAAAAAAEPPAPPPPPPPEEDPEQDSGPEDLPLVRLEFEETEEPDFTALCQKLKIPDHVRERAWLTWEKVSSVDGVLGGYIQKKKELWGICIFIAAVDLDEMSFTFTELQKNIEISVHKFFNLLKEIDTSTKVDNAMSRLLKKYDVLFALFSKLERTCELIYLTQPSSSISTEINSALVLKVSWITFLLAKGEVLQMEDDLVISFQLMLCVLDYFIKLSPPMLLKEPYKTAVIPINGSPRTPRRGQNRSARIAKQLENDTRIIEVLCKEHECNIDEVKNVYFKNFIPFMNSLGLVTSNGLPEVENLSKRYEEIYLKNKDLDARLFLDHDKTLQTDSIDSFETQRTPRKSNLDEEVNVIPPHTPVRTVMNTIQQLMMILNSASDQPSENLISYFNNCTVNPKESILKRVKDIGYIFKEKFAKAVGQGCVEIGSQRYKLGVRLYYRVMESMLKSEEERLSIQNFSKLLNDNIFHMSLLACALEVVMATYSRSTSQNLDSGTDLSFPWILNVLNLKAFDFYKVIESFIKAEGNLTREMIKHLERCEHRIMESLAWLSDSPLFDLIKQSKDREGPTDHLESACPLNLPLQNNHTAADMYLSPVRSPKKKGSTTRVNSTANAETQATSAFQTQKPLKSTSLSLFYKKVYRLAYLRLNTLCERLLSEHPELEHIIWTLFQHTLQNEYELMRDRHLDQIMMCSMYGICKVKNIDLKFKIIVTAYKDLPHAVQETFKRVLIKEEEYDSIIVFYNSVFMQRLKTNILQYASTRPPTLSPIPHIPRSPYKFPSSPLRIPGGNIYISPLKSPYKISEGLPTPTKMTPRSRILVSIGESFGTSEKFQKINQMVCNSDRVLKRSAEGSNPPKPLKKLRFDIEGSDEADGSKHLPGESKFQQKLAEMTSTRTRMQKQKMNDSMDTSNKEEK
Put plainly: Inhibition of Rb phosphorylation in human KOPN8 cells assessed as ratio of phosphorylated Rb to total Rb levels at 10 uM pre-treated with NAC for 1 hr and measured after 3 hrs by Western blot analysis relative to control. In kind it is cell-based. In a few lines:
(§3)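 KOPN-8 pre-B ALL cells were treated for 3 h and 24 h, with or without N-acetyl cysteine added to a parallel set of cells as an antioxidant/ROS quencher. Lysates were analysed by Western blot for phosphorylated Rb and total Rb. The same blots also probed PARP cleavage, Mcl-1, Ser-2-phosphorylated RNAPII CTD and cMyc.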

In assay [11] the test system is KOPN-8. Put plainly: Induction of apoptosis in human KOPN8 cells assessed as effect on Mcl-1 level at 30 uM after 3 hrs by Western blot analysis relative to control. In kind it is functional. In a few lines: as §1
For assay [12], the species on record is Homo sapiens. Put plainly: Inhibition of RNA polymerase 2 C-terminal domain phosphorylation at Ser2 residue in human KOPN8 cells at 10 uM after 24 hrs by Western blot analysis relative to control. In kind it is cell-based. In a few lines:
as §1

Assay [13] has as its system KOPN-8. Put plainly: Induction of apoptosis in human KOPN8 cells assessed as late apoptotic cells at 5 uM after 24 hrs by Annexin V-FITC/propidium iodide staining-based flow cytometry (reference value: 9.5%). In kind it is functional. In a few lines: as §2
The target in assay [14] is T1, Retinoblastoma-associated protein (Homo sapiens). Put plainly: Inhibition of Rb phosphorylation in human KOPN8 cells assessed as ratio of phosphorylated Rb to total Rb levels at 0.5 uM after 3 hrs by Western blot analysis relative to control. In kind it is cell-based. In outline:
as §3

For assay [15], the system named is KOPN-8. Put plainly: Effect on c-Myc expression in human KOPN8 cells at 0.5 uM after 3 hrs by Western blot analysis relative to control. In kind it is functional.
Assay [16] has as its system KOPN-8. Put plainly: Induction of apoptosis in human KOPN8 cells assessed as viable cells at 5 uM after 24 hrs by Annexin V-FITC/propidium iodide staining-based flow cytometry (reference value: 85.2%). In kind it is functional. Particulars: KOPN-8, 24 h, read-out: Activity. In a few lines: as §2
In another assay the test system is MDA-MB-231. Put plainly: Cell cycle arrest in human MDA-MB-231 cells assessed as accumulation at S phase at 5 uM after 24 hrs by propidium iodide staining-based flow cytometry (reference value: 20.15%). In kind it is functional.
The subject of a further assay is SUP-B15. Put plainly: Induction of apoptosis in human SUP-B15 cells assessed as viable cells at 5 uM after 24 hrs by Annexin V-FITC/propidium iodide staining-based flow cytometry (reference value: 82.8%). Particulars: SUP-B15, 24 h, read-out: Activity. In kind it is functional.
Assay [17] has as its system KOPN-8. Put plainly: Effect on c-Myc expression in human KOPN8 cells at 0.5 uM after 24 hrs by Western blot analysis relative to control. In kind it is functional.

For the molecule `COc1ccc(-c2c(I)c(=O)c3c(OC)cc(OC)cc3n2S(=O)(=O)c2ccc(OC)cc2)cc1`, the fold change (FC) in the assay listed under Homo sapiens [1] is 1.6; in the assay filed under Homo sapiens [2], 1; in the assay filed under Homo sapiens [3] it was 1.4; with KOPN-8 [4], 1; in the assay on KOPN-8 [5] it was 1.3; with KOPN-8 [6], 0.5. In addition, the “fold change (FC)” value turned out to be 0.6 in the assay on KOPN-8 [7]; 0.8 in the assay on KOPN-8 [8]; 1 in assay [10]; 0.6 in the assay with KOPN-8 [11]; 1.8 in the assay filed under Homo sapiens [12]. In addition, the Activity in the assay with KOPN-8 [9] was 0.3%.
With `CN(C)C(=O)c1cc2cnc(Nc3ccc(N4CCNCC4)cn3)nc2n1C1CCCC1` [RIBOCICLIB], the Activity in the assay with KOPN-8 [13] stood at 67.4%; in the assay with MDA-MB-231, 4.64%. Moreover, the fold change (FC) in [14] worked out at 1; with KOPN-8 [15] it was 1; with KOPN-8 [17] it was 1.2. In addition, the viability at 5 µM in the assay with KOPN-8 [16] turned out to be 2.3%; with SUP-B15, 35.4%.
